What was measured:
Rattus norvegicus [1] = species on record: Rattus norvegicus; experiment: Percent decrease in plasma testosterone after 6 hr; format: functional
Outline: (§1)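 Adult male Sprague-Dawley rats, 7–8 per group, each received one intraperitoneal dose of 0.019 mmol/kg in olive oil/benzyl alcohol (95:5). Blood was drawn by cardiac puncture under diethyl ether anaesthesia at 2 or 6 h. Plasma testosterone was measured by double-antibody [125I]RIA (detection limit 0.1 ng/mL) and compared with vehicle controls.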

Rattus norvegicus [2] = species on record: Rattus norvegicus; experiment: Percent decrease in plasma testosterone after 2 hr; format: functional; outline: as §1
[3] = target: T1, Steroid 17-alpha-hydroxylase/17,20 lyase (Homo sapiens, UniProt P05093); experiment: Evaluated for the inhibitory activity towards Cytochrome P450 17 human enzyme using testicular microsome at 25 uM of substrate (progesterone); set-up: species or system Testis
T1 sequence (P05093 whole entry): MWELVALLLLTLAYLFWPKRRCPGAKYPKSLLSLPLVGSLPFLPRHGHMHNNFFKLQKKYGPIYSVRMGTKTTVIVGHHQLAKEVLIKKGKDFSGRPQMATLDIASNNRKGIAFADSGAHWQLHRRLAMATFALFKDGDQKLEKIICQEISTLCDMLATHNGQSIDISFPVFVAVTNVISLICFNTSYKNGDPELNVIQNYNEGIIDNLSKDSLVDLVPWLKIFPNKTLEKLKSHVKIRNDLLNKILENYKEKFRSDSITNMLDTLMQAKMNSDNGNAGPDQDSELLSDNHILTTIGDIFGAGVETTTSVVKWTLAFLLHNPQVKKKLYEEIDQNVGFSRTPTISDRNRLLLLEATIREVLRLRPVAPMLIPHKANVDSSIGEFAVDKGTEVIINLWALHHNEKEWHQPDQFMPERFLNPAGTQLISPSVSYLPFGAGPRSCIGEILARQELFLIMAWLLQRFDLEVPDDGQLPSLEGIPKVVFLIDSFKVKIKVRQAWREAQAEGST

[4] = target: T2, Steroid 17-alpha-hydroxylase/17,20 lyase (Rattus norvegicus, UniProt P11715); experiment: Evaluated for the inhibitory activity towards Cytochrome P450 17 rat enzyme using testicular microsome at 25 uM of substrate (progesterone); set-up: species or system Testis
T2 sequence (P11715 whole entry): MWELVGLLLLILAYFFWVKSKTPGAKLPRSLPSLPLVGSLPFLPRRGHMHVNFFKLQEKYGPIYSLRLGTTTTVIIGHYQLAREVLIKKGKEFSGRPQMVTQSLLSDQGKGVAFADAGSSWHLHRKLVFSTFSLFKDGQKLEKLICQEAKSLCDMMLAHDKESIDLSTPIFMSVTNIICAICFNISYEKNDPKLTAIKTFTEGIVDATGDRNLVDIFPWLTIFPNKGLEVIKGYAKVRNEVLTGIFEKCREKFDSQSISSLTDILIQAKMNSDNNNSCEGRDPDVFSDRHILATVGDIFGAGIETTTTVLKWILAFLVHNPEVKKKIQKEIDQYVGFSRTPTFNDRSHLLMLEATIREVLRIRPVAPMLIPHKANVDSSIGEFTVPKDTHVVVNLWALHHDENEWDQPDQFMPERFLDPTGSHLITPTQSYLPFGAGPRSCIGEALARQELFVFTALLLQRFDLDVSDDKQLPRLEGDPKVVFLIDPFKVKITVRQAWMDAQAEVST
Outline: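 Testicular microsomes (human for human enzyme, rat for rat enzyme) incubated with progesterone substrate at 25 µM; product measured by RP-HPLC with UV detection. IC50 = concentration giving 50% inhibition, mean of at least two experiments.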

[5] = target: T3, P450 scc (cholesterol side-chain cleavage enzyme, mitochondrial) (Bos taurus, UniProt P00189); experiment: Inhibition of P450 scc at 25 uM; conditions: cattle
T3 sequence (P00189 whole entry): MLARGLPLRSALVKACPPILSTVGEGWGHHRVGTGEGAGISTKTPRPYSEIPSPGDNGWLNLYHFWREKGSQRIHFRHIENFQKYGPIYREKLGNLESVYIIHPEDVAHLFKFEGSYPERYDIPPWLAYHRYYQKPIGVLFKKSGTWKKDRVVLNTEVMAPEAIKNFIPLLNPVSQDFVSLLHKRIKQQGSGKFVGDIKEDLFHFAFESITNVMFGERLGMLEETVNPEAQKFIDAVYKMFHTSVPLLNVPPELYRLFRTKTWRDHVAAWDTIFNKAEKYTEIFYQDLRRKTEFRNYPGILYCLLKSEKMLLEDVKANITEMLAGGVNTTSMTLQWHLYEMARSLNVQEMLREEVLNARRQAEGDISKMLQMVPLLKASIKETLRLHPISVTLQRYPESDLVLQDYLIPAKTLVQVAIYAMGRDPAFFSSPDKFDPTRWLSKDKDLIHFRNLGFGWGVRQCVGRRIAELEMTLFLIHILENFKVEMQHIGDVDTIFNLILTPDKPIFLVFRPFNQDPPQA
Outline: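 Bovine adrenal P450 scc preparation; inhibitor tested at 25 µM.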

[6] = target: T2, Steroid 17-alpha-hydroxylase/17,20 lyase; experiment: Inhibition of Cytochrome P450 17 from rat testicular microsome at 25 uM progesterone; No inhibition
[7] = target: T1, Steroid 17-alpha-hydroxylase/17,20 lyase; experiment: Inhibition of Cytochrome P450 17 of human testicular microsome at 25 uM progesterone; No inhibition
[8] = target: T1, Steroid 17-alpha-hydroxylase/17,20 lyase; experiment: Inhibition of Human P450 17 and NADPH-P450 reductase co-expressed in Escherichia coli with 25 uM progesterone
[9] = target: T4, 3-oxo-5-alpha-steroid 4-dehydrogenase 2 (Homo sapiens, UniProt P31213); experiment: Inhibition of Human steroid 5-alpha-reductase type II expressed in HEK293 cells; format: cell-based
T4 sequence (P31213 whole entry): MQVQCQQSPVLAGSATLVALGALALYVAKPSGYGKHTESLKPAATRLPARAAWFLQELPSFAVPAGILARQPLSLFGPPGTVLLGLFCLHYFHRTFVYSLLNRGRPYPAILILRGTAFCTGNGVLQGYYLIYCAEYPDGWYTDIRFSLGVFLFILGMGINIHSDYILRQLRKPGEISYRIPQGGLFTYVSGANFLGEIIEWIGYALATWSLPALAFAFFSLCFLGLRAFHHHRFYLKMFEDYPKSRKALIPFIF
Outline: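 Stably transfected HEK293 clones expressing full-length human type 1 or type 2 cDNA; 300 000 cells per well attached overnight at 37 °C. Fresh DMEM/10% FCS with 5 nM [3H]androstenedione and inhibitor added, final DMSO 1%. Incubated 30 min (type 1) or 13 min (type 2); supernatant ether-extracted and analysed by HPLC. Mean of at least three experiments.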

[10] = target: T5, 3-oxo-5-alpha-steroid 4-dehydrogenase 1 (Homo sapiens, UniProt P18405); experiment: Inhibition of Human steroid 5-alpha-reductase type I expressed in HEK293 cells; format: cell-based
T5 sequence (P18405 whole entry): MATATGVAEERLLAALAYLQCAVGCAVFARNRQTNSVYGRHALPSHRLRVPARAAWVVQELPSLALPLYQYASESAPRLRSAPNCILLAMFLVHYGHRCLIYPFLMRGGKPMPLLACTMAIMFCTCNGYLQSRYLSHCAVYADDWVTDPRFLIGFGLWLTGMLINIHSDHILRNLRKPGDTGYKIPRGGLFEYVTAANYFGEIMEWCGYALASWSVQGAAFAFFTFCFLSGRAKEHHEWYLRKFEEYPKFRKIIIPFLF
Outline: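 Human 5α-reductase type 1 cDNA (plasmid pRcCMV-I) stably transfected into HEK293 cells, clones chosen under G418. 300 000 cells/well attached overnight at 37 °C, then fresh DMEM/10% FCS containing 5 nM [3H]androstenedione plus inhibitor (1% DMSO) for 30 min. Supernatant extracted with ether, product measured by HPLC. IC50 taken as mean of at least three experiments.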

[11] = target: T5, 3-oxo-5-alpha-steroid 4-dehydrogenase 1; experiment: Evaluated for the inhibitory activity against human steroid 5-alpha-reductase type I in human DU-145 cell assay at 5 nM of androstenedione; format: cell-based
Outline: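 Whole human DU-145 cells as source of type 1 enzyme, incubated with radiolabeled androstenedione at 5 nM; HPLC separation of product. IC50 = inhibitor concentration giving 50% inhibition; mean of at least two experiments.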

[12] = target: T4, 3-oxo-5-alpha-steroid 4-dehydrogenase 2; experiment: Evaluated for the inhibitory activity against human steroid 5-alpha-reductase type 2 from human BPH tissue at 210 nM of testosterone
Outline: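 Enzyme from prostate homogenate of BPH patients, assayed at pH 5.5 with radiolabeled testosterone at 210 nM; product separated by HPLC. IC50 taken as inhibitor concentration giving 50% inhibition; mean of at least two experiments.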

[13] = target: T6, Thromboxane-A synthase (Homo sapiens) (UniProt P24557); experiment: Inhibition of thromboxane synthase P450 TXA2 at 50 uM
T6 sequence (whole entry): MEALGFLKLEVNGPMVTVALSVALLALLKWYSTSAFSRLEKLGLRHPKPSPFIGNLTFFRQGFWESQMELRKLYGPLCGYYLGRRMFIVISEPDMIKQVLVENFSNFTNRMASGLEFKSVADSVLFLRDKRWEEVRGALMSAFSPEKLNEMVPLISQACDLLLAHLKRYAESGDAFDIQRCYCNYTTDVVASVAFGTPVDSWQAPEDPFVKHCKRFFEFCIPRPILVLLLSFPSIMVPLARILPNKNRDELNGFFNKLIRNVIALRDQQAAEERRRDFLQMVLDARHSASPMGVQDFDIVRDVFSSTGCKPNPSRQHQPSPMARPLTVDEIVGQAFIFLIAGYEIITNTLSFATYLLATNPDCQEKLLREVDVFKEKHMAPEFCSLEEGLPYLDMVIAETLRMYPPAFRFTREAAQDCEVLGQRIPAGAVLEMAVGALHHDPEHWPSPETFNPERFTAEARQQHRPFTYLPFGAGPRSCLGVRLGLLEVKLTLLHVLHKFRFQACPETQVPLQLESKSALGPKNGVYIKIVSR
Outline: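 Thromboxane synthase activity measured in citrated human whole blood; inhibitor tested at 50 µM.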

Compound | IC50 [3] [nM] | IC50 [4] [nM] | IC50 [8] [nM] | IC50 [12] [nM] | other results
CC(=O)N1CCN(c2ccc(OCC3COC(Cn4ccnc4)(c4ccc(Cl)cc4Cl)O3)cc2)CC1 (stereo not drawn) [KETOCONAZOLE] | – | – | – | – | Decrease (Rattus norvegicus [1]): 44%; Decrease (Rattus norvegicus [2]): 57%
C/C(=N/O)[C@@]1(O)CCC2C3CC=C4CC(O)CCC4(C)C3CCC21C (stereo partly drawn) | – | – | – | – | IC50 [6]: Not Active; IC50 [7]: Not Active
C/C(=N/O)[C@H]1CC=C2[C@@H]3CC=C4C[C@@H](O)CC[C@]4(C)[C@H]3CC[C@@]21C | 200 | 125000 | 420 | – | –
C/C(=N/O)C1=CCC2[C@@H]3CC=C4C[C@@H](O)CC[C@]4(C)[C@H]3CC[C@]12C (stereo partly drawn) | 170 | > 125000 | 520 | – | –
C/C(CC1CCC2C3CC(=O)C4=CC(=O)CCC4(C)C3CCC12C)=N\O (stereo not drawn) | – | – | – | 430 | IC50 [9]: 860 nM; IC50 [10]: 2900 nM; IC50 [11]: 900 nM; IC50 [6]: Not Active; IC50 [7]: Not Active
C[C@]12CC[C@H](O)CC1=CC[C@H]1C3CC/C(=C/C=N\O)[C@@]3(C)CC[C@@H]12 (stereo partly drawn) | 77 | 520 | 230 | – | inhibition [13]: 35%

Further lines, with some results ahead:

IC50 [3] [nM] | IC50 [4] [nM] | IC50 [8] [nM] | IC50 [12] [nM] | Compound | other results
270 | 2760 | – | – | CC12CCC(O)CC1=CCC1C2CCC2(C)C(C/C=N/O)CCC12 (stereo not drawn) | inhibition at 25 µM [5]: 74%
> 2500 | > 125000 | – | – | CC12CCC(O)CC1=CCC1C2CCC2(C)/C(=C/C=N/O)CCC12 (stereo not drawn) | –
180 | 140 | – | 430 | C[C@]12CC[C@H](O)C=C1CC[C@H]1C3CC/C(=C/C=N\O)[C@@]3(C)CC[C@@H]12 (stereo partly drawn) | –
– | 300 | – | 300 | CC12CCC(=O)C=C1CCC1C2CCC2(C)C(C/C=N/O)CCC12 (stereo not drawn) | IC50 [9]: 890 nM; IC50 [10]: 2440 nM; IC50 [11]: 1950 nM

— ChEMBL document CHEMBL1133510, “Synthesis and evaluation of novel steroidal oxime inhibitors of P450 17 (17 alpha-hydroxylase/C17-20-lyase) and 5 alpha-reductase types 1 and 2” (J Med Chem, 2000)
